According to ChEMBL document CHEMBL4342503, “Diazabicyclooctane Functionalization for Inhibition of β-Lactamases from Enterobacteria” (2020):
Active and inactive are the calls of the source. No cut-off for these calls is given here.

Tests used:
Escherichia coli [1] = test: Antibacterial activity against Escherichia coli Top10 without harboring AmpC assessed as cefotaxime MIC by CLSI protocol based method (reference value: 0.125 ug/ml); format: functional
Enterobacter cloacae [2] = test: Inhibition of Enterobacter cloacae AmpC expressed in Escherichia coli BL21 DE3 assessed as K2/Ki ratio using nitrocefin as substrate by spectrophotometry
Outline: (§1)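 His-tagged enzymes expressed in E. coli BL21(DE3) (IPTG 0.5 mM, 16°C, 18 h), purified by Ni-NTA and size exclusion in 25 mM Tris-HCl pH 7.5, 300 mM NaCl. Carbamoylation k2/Ki from progress curves, reporter nitrocefin 100 μM, 20°C, 100 mM MES pH 6.4; inhibitor up to 100 μM; ≥6 curves, ≥2 independent experiments.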

[3] = Inhibition of TEM1 (unknown origin) expressed in Escherichia coli BL21 DE3 assessed as K2/Ki ratio using nitrocefin as substrate by spectrophotometry; outline: as §1
Escherichia coli [4] = test: Antibacterial activity against Escherichia coli Top10 without harboring KPC-2 assessed as aztreonam MIC by CLSI protocol based method (reference value: 0.5 ug/ml); format: functional
Escherichia coli [5] = test: Antibacterial activity against Escherichia coli Top10 harboring CTX-M-15 assessed as amoxicillin MIC by CLSI protocol based method (reference value: 2048 ug/ml); format: functional
Escherichia coli [6] = test: Antibacterial activity against Escherichia coli Top10 harboring KPC-2 assessed as aztreonam MIC by CLSI protocol based method (reference value: 2048 ug/ml); format: functional
Bacteria = test: Inhibition of bacterial KPC-2 N132G mutant expressed in Escherichia coli BL21 DE3 assessed as K2/Ki ratio using nitrocefin as substrate by spectrophotometry; outline: as §1
Escherichia coli [7] = test: Antibacterial activity against Escherichia coli Top10 assessed as cefamandole MIC by CLSI protocol based method (reference value: 2 ug/ml); format: functional
Outline: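 Broth microdilution in cation-adjusted Mueller-Hinton broth following CLSI. Strain carries a β-lactamase gene cloned in pTRC-99k (kanamycin marker); preculture in BHI with IPTG (500 μM) and kanamycin (50 μg/ml); IPTG (500 μM) also in plates to induce enzyme. β-Lactam MIC read with or without inhibitor at fixed 15 μM (4 μg/ml for avibactam; clavulanate 4 μg/ml). Median of five biological repeats from two independent experiments.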

Escherichia coli [8] = test: Antibacterial activity against Escherichia coli Top10 without harboring CTX-M-15 assessed as amoxicillin MIC by CLSI protocol based method (reference value: 8 ug/ml); format: functional
[9] = Inhibition of OXA-48 expressed in Escherichia coli BL21 DE3 assessed as K2/Ki ratio using CENTA as substrate by spectrophotometry
Outline: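 OXA-48 expressed in E. coli BL21(DE3) (IPTG 0.5 mM, 16°C, 18 h), purified by Ni-NTA and size exclusion. Carbamoylation k2/Ki by spectrophotometric progress curves with CENTA 100 μM as reporter, 20°C, 100 mM MES pH 6.4; inhibitor up to 100 μM; ≥6 curves from ≥2 independent experiments.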

Enterobacter cloacae [10] = test: Inhibition of Enterobacter cloacae CTX-M-15 expressed in Escherichia coli BL21 DE3 assessed as K2/Ki ratio using nitrocefin as substrate by spectrophotometry; outline: as §1
Escherichia coli [11] = test: Antibacterial activity against Escherichia coli Top10 harboring TEM1 assessed as cefamandole MIC by CLSI protocol based method (reference value: 2048 ug/ml); format: functional
Escherichia coli [12] = test: Antibacterial activity against Escherichia coli Top10 harboring AmpC assessed as cefotaxime MIC by CLSI protocol based method (reference value: 256 ug/ml); format: functional
Escherichia coli [13] = test: Antibacterial activity against Escherichia coli Top10 without harboring OXA-48 assessed as ertapenem MIC by CLSI protocol based method (reference value: < 0.03 ug/ml); format: functional
[14] = Inhibition of KPC-2 (unknown origin) expressed in Escherichia coli BL21 DE3 assessed as K2/Ki ratio using nitrocefin as substrate by spectrophotometry; outline: as §1
Escherichia coli [15] = test: Antibacterial activity against Escherichia coli Top10 harboring OXA-48 assessed as ertapenem MIC by CLSI protocol based method (reference value: 8 ug/ml); format: functional
Enterobacter cloacae [16] = test: Inhibition of Enterobacter cloacae CTX-M-15 N132G mutant expressed in Escherichia coli BL21 DE3 assessed as K2/Ki ratio using nitrocefin as substrate by spectrophotometry; outline: as §1

## NC(=O)[C@@H]1CC[C@@H]2CN1C(=O)N2OS(=O)(=O)[O-].[Na+] [AVIBACTAM SODIUM]
Escherichia coli [1]
  MIC: 0.125 mg/L
Enterobacter cloacae [2]
  Ratio: 18000 M⁻¹ s⁻¹
[3]
  Ratio: 88000 M⁻¹ s⁻¹
Escherichia coli [4]
  MIC: 0.25 mg/L
Escherichia coli [5]
  MIC: 2 mg/L
Escherichia coli [6]
  MIC: 0.5 mg/L
Bacteria
  Ratio: 53 M⁻¹ s⁻¹
Escherichia coli [7]
  MIC: 2 mg/L
Escherichia coli [8]
  MIC: 2 mg/L
[9]
  Ratio: 980 M⁻¹ s⁻¹
Enterobacter cloacae [10]
  Ratio: 130000 M⁻¹ s⁻¹
Escherichia coli [11]
  MIC: 2 mg/L
Escherichia coli [12]
  MIC: 1 mg/L
Escherichia coli [13]
  MIC: < 0.03 mg/L
[14]
  Ratio: 26000 M⁻¹ s⁻¹
Escherichia coli [15]
  MIC: 0.5 mg/L
Enterobacter cloacae [16]
  Ratio: 70 M⁻¹ s⁻¹

## O=C(NC1CCNCC1)[C@@H]1CC[C@@H]2CN1C(=O)N2OS(=O)(=O)[O-].[Na+]
Escherichia coli [1]
  MIC: 0.125 mg/L
Enterobacter cloacae [2]
  Ratio: 15000 M⁻¹ s⁻¹
[3]
  Ratio: 43000 M⁻¹ s⁻¹
Escherichia coli [4]
  MIC: 0.25 mg/L
Escherichia coli [5]
  MIC: 16 mg/L
Escherichia coli [6]
  MIC: 0.5 mg/L
Escherichia coli [7]
  MIC: 2 mg/L
Escherichia coli [8]
  MIC: 2 mg/L
[9]
  Ratio: inactive
Enterobacter cloacae [10]
  Ratio: 960 M⁻¹ s⁻¹
Escherichia coli [11]
  MIC: 4 mg/L
Escherichia coli [12]
  MIC: 0.25 mg/L
Escherichia coli [13]
  MIC: < 0.03 mg/L
[14]
  Ratio: 10000 M⁻¹ s⁻¹
Escherichia coli [15]
  MIC: 8 mg/L

## CC(C)(C)OC(=O)NCCC(=O)Nc1ccc(-c2cn(C[C@@H]3CC[C@@H]4CN3C(=O)N4OS(=O)(=O)[O-])nn2)cc1.[Na+]
Escherichia coli [1]
  MIC: 0.125 mg/L
Enterobacter cloacae [2]
  Ratio: 180 M⁻¹ s⁻¹
[3]
  Ratio: 3700 M⁻¹ s⁻¹
Escherichia coli [4]
  MIC: 0.5 mg/L
Escherichia coli [5]
  MIC: 768 mg/L
Escherichia coli [6]
  MIC: 512 mg/L
Escherichia coli [7]
  MIC: 2 mg/L
Escherichia coli [8]
  MIC: 8 mg/L
[9]
  Ratio: 150 M⁻¹ s⁻¹
Enterobacter cloacae [10]
  Ratio: 2400 M⁻¹ s⁻¹
Escherichia coli [11]
  MIC: 256 mg/L
Escherichia coli [12]
  MIC: 128 mg/L
Escherichia coli [13]
  MIC: < 0.03 mg/L
[14]
  Ratio: 1100 M⁻¹ s⁻¹
Escherichia coli [15]
  MIC: 16 mg/L

## O=C1N2C[C@@H](CC[C@H]2Cn2cc(CN3CCOCC3)nn2)N1OS(=O)(=O)[O-].[Na+]
Escherichia coli [1]
  MIC: 0.125 mg/L
Enterobacter cloacae [2]
  Ratio: 31 M⁻¹ s⁻¹
[3]
  Ratio: 1200 M⁻¹ s⁻¹
Escherichia coli [4]
  MIC: 0.25 mg/L
Escherichia coli [5]
  MIC: 64 mg/L
Escherichia coli [6]
  MIC: 32 mg/L
Escherichia coli [7]
  MIC: 2 mg/L
Escherichia coli [8]
  MIC: 8 mg/L
[9]
  Ratio: inactive
Enterobacter cloacae [10]
  Ratio: 100 M⁻¹ s⁻¹
Escherichia coli [11]
  MIC: 8 mg/L
Escherichia coli [12]
  MIC: 128 mg/L
Escherichia coli [13]
  MIC: < 0.03 mg/L
[14]
  Ratio: 190 M⁻¹ s⁻¹
Escherichia coli [15]
  MIC: 8 mg/L

## O=C1N2C[C@@H](CC[C@H]2Cn2cc(-c3ccccc3)nn2)N1OS(=O)(=O)[O-].[Na+]
Escherichia coli [1]
  MIC: 0.25 mg/L
Enterobacter cloacae [2]
  Ratio: 200 M⁻¹ s⁻¹
[3]
  Ratio: 4700 M⁻¹ s⁻¹
Escherichia coli [4]
  MIC: 0.25 mg/L
Escherichia coli [5]
  MIC: 64 mg/L
Escherichia coli [6]
  MIC: 64 mg/L
Bacteria
  Ratio: 21 M⁻¹ s⁻¹
Escherichia coli [7]
  MIC: 4 mg/L
Escherichia coli [8]
  MIC: 8 mg/L
[9]
  Ratio: 110 M⁻¹ s⁻¹
Enterobacter cloacae [10]
  Ratio: 6900 M⁻¹ s⁻¹
Escherichia coli [11]
  MIC: 16 mg/L
Escherichia coli [12]
  MIC: 128 mg/L
Escherichia coli [13]
  MIC: < 0.03 mg/L
[14]
  Ratio: 930 M⁻¹ s⁻¹
Escherichia coli [15]
  MIC: 8 mg/L
Enterobacter cloacae [16]
  Ratio: 140 M⁻¹ s⁻¹

## CC(C)(C)OC(=O)NCc1cn(C[C@@H]2CC[C@@H]3CN2C(=O)N3OS(=O)(=O)[O-])nn1.[Na+]
Escherichia coli [1]
  MIC: 0.125 mg/L
Enterobacter cloacae [2]
  Ratio: 51 M⁻¹ s⁻¹
[3]
  Ratio: 2800 M⁻¹ s⁻¹
Escherichia coli [4]
  MIC: 0.25 mg/L
Escherichia coli [5]
  MIC: 1020 mg/L
Escherichia coli [6]
  MIC: 512 mg/L
Escherichia coli [7]
  MIC: 2 mg/L
Escherichia coli [8]
  MIC: 8 mg/L
[9]
  Ratio: 210 M⁻¹ s⁻¹
Enterobacter cloacae [10]
  Ratio: 130 M⁻¹ s⁻¹
Escherichia coli [11]
  MIC: 128 mg/L
Escherichia coli [12]
  MIC: 128 mg/L
Escherichia coli [13]
  MIC: < 0.03 mg/L
[14]
  Ratio: 540 M⁻¹ s⁻¹
Escherichia coli [15]
  MIC: 16 mg/L

## COCc1cn(C[C@@H]2CC[C@@H]3CN2C(=O)N3OS(=O)(=O)[O-])nn1.[Na+]
Escherichia coli [1]
  MIC: 0.125 mg/L
Enterobacter cloacae [2]
  Ratio: 15 M⁻¹ s⁻¹
[3]
  Ratio: 830 M⁻¹ s⁻¹
Escherichia coli [4]
  MIC: 0.5 mg/L
Escherichia coli [5]
  MIC: 256 mg/L
Escherichia coli [6]
  MIC: 512 mg/L
Escherichia coli [7]
  MIC: 2 mg/L
Escherichia coli [8]
  MIC: 8 mg/L
[9]
  Ratio: inactive
Enterobacter cloacae [10]
  Ratio: 120 M⁻¹ s⁻¹
Escherichia coli [11]
  MIC: 16 mg/L
Escherichia coli [12]
  MIC: 128 mg/L
Escherichia coli [13]
  MIC: < 0.03 mg/L
[14]
  Ratio: 18 M⁻¹ s⁻¹
Escherichia coli [15]
  MIC: 16 mg/L

## NCCC(=O)Nc1ccc(-c2cn(C[C@@H]3CC[C@@H]4CN3C(=O)N4OS(=O)(=O)O)nn2)cc1.O=C(O)C(F)(F)F
Escherichia coli [1]
  MIC: 0.25 mg/L
Enterobacter cloacae [2]
  Ratio: 28 M⁻¹ s⁻¹
[3]
  Ratio: 940 M⁻¹ s⁻¹
Escherichia coli [4]
  MIC: 0.25 mg/L
Escherichia coli [5]
  MIC: 128 mg/L
Escherichia coli [6]
  MIC: 64 mg/L
Escherichia coli [7]
  MIC: 2 mg/L
Escherichia coli [8]
  MIC: 4 mg/L
[9]
  Ratio: inactive
Enterobacter cloacae [10]
  Ratio: 150 M⁻¹ s⁻¹
Escherichia coli [11]
  MIC: 32 mg/L
Escherichia coli [12]
  MIC: 64 mg/L
Escherichia coli [13]
  MIC: < 0.03 mg/L
[14]
  Ratio: 180 M⁻¹ s⁻¹
Escherichia coli [15]
  MIC: 4 mg/L

## O=C1N2C[C@@H](CC[C@H]2Cn2nccn2)N1OS(=O)(=O)[O-].[Na+]
Escherichia coli [1]
  MIC: 0.125 mg/L
Enterobacter cloacae [2]
  Ratio: 200 M⁻¹ s⁻¹
[3]
  Ratio: 2600 M⁻¹ s⁻¹
Escherichia coli [4]
  MIC: 0.5 mg/L
Escherichia coli [5]
  MIC: 512 mg/L
Escherichia coli [6]
  MIC: 512 mg/L
Escherichia coli [7]
  MIC: 2 mg/L
Escherichia coli [8]
  MIC: 4 mg/L
[9]
  Ratio: 150 M⁻¹ s⁻¹
Enterobacter cloacae [10]
  Ratio: 120 M⁻¹ s⁻¹
Escherichia coli [11]
  MIC: 16 mg/L
Escherichia coli [12]
  MIC: 32 mg/L
Escherichia coli [13]
  MIC: < 0.03 mg/L
[14]
  Ratio: 350 M⁻¹ s⁻¹
Escherichia coli [15]
  MIC: 8 mg/L

## O=C1N2C[C@@H](CC[C@H]2Cn2ccnn2)N1OS(=O)(=O)[O-].[Na+]
Escherichia coli [1]
  MIC: 0.125 mg/L
Enterobacter cloacae [2]
  Ratio: 210 M⁻¹ s⁻¹
[3]
  Ratio: 1200 M⁻¹ s⁻¹
Escherichia coli [4]
  MIC: 0.25 mg/L
Escherichia coli [5]
  MIC: 64 mg/L
Escherichia coli [6]
  MIC: 512 mg/L
Bacteria
  Ratio: 31 M⁻¹ s⁻¹
Escherichia coli [7]
  MIC: 2 mg/L
Escherichia coli [8]
  MIC: 8 mg/L
[9]
  Ratio: 140 M⁻¹ s⁻¹
Enterobacter cloacae [10]
  Ratio: 280 M⁻¹ s⁻¹
Escherichia coli [11]
  MIC: 8 mg/L
Escherichia coli [12]
  MIC: 16 mg/L
Escherichia coli [13]
  MIC: < 0.03 mg/L
[14]
  Ratio: 280 M⁻¹ s⁻¹
Escherichia coli [15]
  MIC: 8 mg/L
Enterobacter cloacae [16]
  Ratio: 6.6 M⁻¹ s⁻¹
